Reference: ChEMBL document CHEMBL3297702, “Improving photodynamic inactivation of bacteria in dentistry: highly effective and fast killing of oral key pathogens with novel tooth-colored type-II photosensitizers” (J Med Chem, 2014)
Calls of active or inactive are those of the source. No cut-off for these calls is given here.

Columns and labels:
Enterococcus faecalis [1] = assay: Photodynamic inactivation of biofilm of Enterococcus faecalis ATCC 29212 monospecies assessed as reduction of log10 CFU at 100 uM preincubated for 60 mins followed by irradiation with 600 mW/cm'2 for 120 secs measured after 24 hrs by agar plating method; format: functional
Enterococcus faecalis [2] = assay: Toxicity in Enterococcus faecalis ATCC 29212 assessed as reduction of log10 CFU at 1 to 250 uM incubated for 10 secs to 15 mins under dark condition measured after 24 hrs by agar plating method; format: organism-based; details: in vivo
In short: (§1)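 Dark controls. Overnight BHI cultures (EF, SM, AN aerobic; AA anaerobic; 37 °C) were washed into PBS at 10^7–10^8 cells/mL. They were mixed 1:1 with photosensitizer at final 0–250 µM and incubated 10 s, 7.5 min or 15 min, then kept in the dark for 20, 40 or 120 s. Tenfold dilutions were plated: EF on Mueller-Hinton agar, aerobic 24 h; SM on BHI agar, aerobic 48 h; AN on blood agar, aerobic 48 h; AA on BHI agar, anaerobic 48 h; all at 37 °C. CFU were compared with untreated controls; medians of three independent experiments in triplicate.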

Streptococcus mutans [3] = assay: Toxicity in Streptococcus mutans ATCC 25175 assessed as reduction of log10 CFU at 1 to 250 uM incubated for 10 secs to 15 mins under dark condition measured after 48 hrs by agar plating method; in short: as §1
Actinomyces naeslundii [4] = assay: Toxicity in Actinomyces naeslundii T14V assessed as reduction of log10 CFU at 1 to 250 uM incubated for 10 secs to 15 mins under dark condition measured after 48 hrs by agar plating method; format: organism-based; details: in vivo; in short: as §1
[5] = tested on: Aggregatibacter actinomycetemcomitans; assay: Toxicity in Aggregatibacter actinomycetemcomitans ATCC 43718 assessed as reduction of log10 CFU under dark condition at 1 to 250 uM incubated for 10 secs to 15 mins under dark condition measured after 48 hrs by agar plating method; parameters: species or system Y4; in short: as §1
[6] = tested on: Aggregatibacter actinomycetemcomitans; assay: Photodynamic inactivation of Aggregatibacter actinomycetemcomitans ATCC 43718 assessed as reduction of log10 CFU at 1 to 250 uM incubated prior to irradiation with 150 j/cm'2 for 120 secs measured after 48 hrs by agar plating method; format: functional; details: Y4
In short: (§2)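 A. actinomycetemcomitans ATCC 43718 cultured overnight in BHI broth under anaerobic conditions, 37 °C with shaking. Stationary-phase cells were spun down, taken up in PBS to 10^7–10^8/mL, and combined 1:1 with PS (final 0–250 µM) or water. After 10 s they were irradiated at 1260 ± 50 mW/cm2 or kept dark. Serial dilutions went onto BHI agar, incubated anaerobically at 37 °C for 48 h, and CFU were scored. Results are medians from 3 experiments × triplicate versus untreated controls.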

Streptococcus mutans [7] = assay: Photodynamic inactivation of Streptococcus mutans ATCC 25175 assessed as reduction of log10 CFU at 10 uM incubated prior to irradiation with 150 j/cm'2 for 120 secs measured after 48 hrs by agar plating method (reference value: <1 no unit); format: functional
[8] = tested on: Aggregatibacter actinomycetemcomitans; assay: Photodynamic inactivation of Aggregatibacter actinomycetemcomitans ATCC 43718 assessed as reduction of log10 CFU at 10 uM incubated prior to irradiation with 50 j/cm'2 for 40 secs measured after 48 hrs by agar plating method (reference value: <1 no unit); format: functional, Y4; in short: as §2
Enterococcus faecalis [9] = assay: Photodynamic inactivation of biofilm of Enterococcus faecalis ATCC 29212 polyspecies assessed as reduction of log10 CFU at 100 uM preincubated for 60 mins followed by irradiation with 600 mW/cm'2 for 120 secs measured after 24 hrs by agar plating method; format: functional
Actinomyces naeslundii [10] = assay: Photodynamic inactivation of biofilm of Actinomyces naeslundii T14V monospecies assessed as reduction of log10 CFU at 100 uM preincubated for 60 mins followed by irradiation with 600 mW/cm'2 for 120 secs measured after 28 hrs by agar plating method; format: functional
Actinomyces naeslundii [11] = assay: Photodynamic inactivation of biofilm of Actinomyces naeslundii T14V polyspecies assessed as reduction of log10 CFU at 100 uM preincubated for 60 mins followed by irradiation with 600 mW/cm'2 for 120 secs measured after 28 hrs by agar plating method; format: functional
[12] = Stability of the compound in D2O assessed as aggregation at 1 to 20 mM by NMR analysis; format: physicochemical; details: 20000 µM
In short: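 ¹H NMR, aromatic region, in D2O at 1, 5, 10 and 20 mM; shifts referenced to external TMS, 1 ppm = 400 Hz; spectra compared across concentrations for dimerisation.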

[13] = Stability of the compound in D2O assessed as aggregate formation by measuring shift of spectrum in aromatic region at > 0.5 ppm at 50 to 90 degC by NMR analysis; format: physicochemical
Streptococcus mutans [14] = assay: Toxicity in Streptococcus mutans ATCC 25175 assessed as reduction of log10 CFU at 1 to 250 uM incubated for 10 secs under dark condition measured after 48 hrs by agar plating method; in short: as §1
Actinomyces naeslundii [15] = assay: Toxicity in Actinomyces naeslundii T14V assessed as reduction of log10 CFU at 1 to 250 uM incubated for 10 secs under dark condition measured after 48 hrs by agar plating method; format: organism-based; details: in vivo; in short: as §1
[16] = tested on: Aggregatibacter actinomycetemcomitans; assay: Toxicity in Aggregatibacter actinomycetemcomitans ATCC 43718 assessed as reduction of log10 CFU under dark condition at 1 to 250 uM incubated for 10 secs under dark condition measured after 48 hrs by agar plating method; parameters: species or system Y4; in short: as §1
Actinomyces naeslundii [17] = assay: Photodynamic inactivation of Actinomyces naeslundii T14V assessed as reduction of log10 CFU at 10 uM incubated prior to irradiation with 150 j/cm'2 for 120 secs measured after 48 hrs by agar plating method (reference value: <1 no unit); format: functional
In short: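 A. naeslundii T14V grown overnight at 37 °C, shaken, aerobically in BHI broth. Harvested at stationary phase, resuspended in PBS to 10^7–10^8 bacteria/mL (OD600). Mixed 1:1 with PS (final 0–250 µM) or water, 10 s incubation, then blue photopolymerizer light (1260 ± 50 mW/cm2) or dark. Tenfold dilutions plated on blood agar, aerobic 37 °C 48 h, CFU counted; medians of three independent experiments in triplicate.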

SMILES | log10cfu (Enterococcus faecalis [1]) | Activity (Enterococcus faecalis [2]) | Activity (Streptococcus mutans [3]) | Activity (Actinomyces naeslundii [4]) | Activity [5] | Activity [6] | log10cfu (Streptococcus mutans [7]) | log10cfu [8] | log10cfu (Enterococcus faecalis [9]) | log10cfu (Actinomyces naeslundii [10]) | log10cfu (Actinomyces naeslundii [11]) | Stability [12] | Activity [13] [mM] | Activity (Streptococcus mutans [14]) | Activity (Actinomyces naeslundii [15]) | Activity [16] | log10cfu (Actinomyces naeslundii [17])
O=C1C(C[n+]2ccccc2)=Cc2cccc3cccc1c23.[Cl-] | >5 | Non-toxic | Non-toxic | Non-toxic | Non-toxic | Active | >6 | >6 | >5 | >5 | >5 | – | – | – | – | – | –
C[N+](C)(C)CC1=Cc2cccc3cccc(c23)C1=O.[Cl-] | – | – | – | – | – | Active | – | – | – | – | – | Unstable | 70 | – | – | – | –
C[N+](C)(CCO)CC1=Cc2cccc3cccc(c23)C1=O.[Cl-] | – | – | – | – | – | – | >6 | <3 | – | – | – | – | – | Non-toxic | Non-toxic | Non-toxic | <5
